Assay results taken from ChEMBL document CHEMBL3097988, “Synthesis and characterization of new N-(4-(4-chloro-1H-imidazol-1-yl)-3-methoxyphenyl)amide/sulfonamide derivatives as possible antimicrobial and antitubercular agents” (2014).
≈ marks a conversion by molar mass, not a printed value.

Assays:
Assay type in all cases: functional
Escherichia coli = experiment: Antimicrobial activity against Escherichia coli ATCC 25922 after 16 to 18 hrs by […]
Aspergillus flavus = experiment: Antimicrobial activity against Aspergillus flavus after 3 to 4 days by serial plate dilution method
Summary of the method: (§1)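 Fungal MIC by serial plate dilution. Sabouraud agar (peptone, D-glucose, agar; pH 5.7) plates seeded with saline spore suspension, dried 1 h at 37 °C. Wells punched and filled with compound in DMSO; DMSO-only control. Triplicate plates held 3–4 days at 37 °C; inhibition zone diameter measured. Amphotericin B positive control. Tested range […] per mL.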

Staphylococcus aureus = experiment: Antimicrobial activity against Staphylococcus aureus ATCC 25923 after 16 to 18 hrs by […]
[1] = system: Mycobacterium tuberculosis; experiment: Antimicrobial activity against Mycobacterium tuberculosis H37Rv ATCC 27294 after 7 days by resazurin assay; conditions: H37Rv ATCC 27294, 168 h
Summary of the method: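 Resazurin microtitre assay. Cultures were grown in Middlebrook 7H9 with 10% OADC and added to fresh medium in 96-well plates. Test compounds came from 2 mg/mL DMF stocks, with DMF-only controls. Plates were incubated 7 days at 37 °C, then resazurin was added and read after 1 h at 37 °C. MIC was the lowest concentration preventing the blue-to-pink change.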

[2] = system: Mycolicibacterium smegmatis; experiment: Antimicrobial activity against Mycobacterium smegmatis (MC2) ATCC 19420 after 7 days by resazurin assay; conditions: (MC2) ATCC 19420, 168 h
Klebsiella pneumoniae = experiment: Antimicrobial activity against Klebsiella pneumoniae ATCC 13883 after 16 to 18 hrs by serial plate dilution method
Summary of the method: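 Bacterial MIC by serial dilution in Mueller-Hinton broth adjusted to pH 5.0 with phosphate buffer. Tubes inoculated with standardized bacterial suspension, incubated 16–18 h at 37 °C. MIC read as lowest concentration with no visible growth. Range […] per mL. DMSO as negative control, ciprofloxacin as positive control.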

Candida albicans = experiment: Antimicrobial activity against Candida albicans after 3 to 4 days by serial plate dilution method; summary of the method: as §1
[3] = system: Mycobacterium tuberculosis; experiment: Antimicrobial activity against Mycobacterium tuberculosis H37Rv ATCC 27294 at 1 to 100 ug/ml after 7 days by resazurin assay
Summary of the method: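 Preliminary screen at three concentrations (1, 10 and 100) by resazurin microtitre assay. Cultures were grown in Middlebrook 7H9 with 10% OADC, and compounds came from 2 mg/mL DMF stocks with DMF controls. Plates were incubated 7 days at 37 °C, and resazurin colour was read after 1 h. Inhibition was scored as no blue-to-pink change.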

Rhizopus = experiment: Antimicrobial activity against Rhizopus sp. after 3 to 4 days by serial plate dilution method; summary of the method: as §1
[4] = system: Mycolicibacterium fortuitum; experiment: Antimicrobial activity against Mycobacterium fortuitum ATCC 19542 after 7 days by resazurin assay; conditions: ATCC 19542, 168 h

COc1cc(NC(=O)c2ccc(Cl)cc2Cl)ccc1-n1cnc(Cl)c1
MIC (Escherichia coli): 64 µg/mL (≈ 161 µM) | MIC (Aspergillus flavus): 128 µg/mL (≈ 323 µM) | MIC (Staphylococcus aureus): 128 µg/mL (≈ 323 µM) | MIC [1]: 5 µg/mL (≈ 12.6 µM) | MIC [2]: 10 µg/mL (≈ 25.2 µM) | MIC (Klebsiella pneumoniae): > 256 µg/mL | MIC (Candida albicans): > 256 µg/mL | inhibition (INH) [3]: <90% | MIC (Rhizopus): 128 µg/mL (≈ 323 µM)

COc1cc(NC(=O)Cc2cccc(C(F)(F)F)c2)ccc1-n1cnc(Cl)c1
MIC (Escherichia coli): 256 µg/mL (≈ 625 µM) | MIC [4]: 10 µg/mL (≈ 24.4 µM) | MIC (Aspergillus flavus): 256 µg/mL (≈ 625 µM) | MIC (Staphylococcus aureus): 128 µg/mL (≈ 312 µM) | MIC [1]: 2.5 µg/mL (≈ 6.1 µM) | MIC [2]: 10 µg/mL (≈ 24.4 µM) | MIC (Klebsiella pneumoniae): 64 µg/mL (≈ 156 µM) | MIC (Candida albicans): 128 µg/mL (≈ 312 µM) | inhibition (INH) [3]: <90% | MIC (Rhizopus): > 256 µg/mL

COc1cc(NC(=O)c2ccco2)ccc1-n1cnc(Cl)c1
MIC (Escherichia coli): 128 µg/mL (≈ 403 µM) | MIC (Aspergillus flavus): 128 µg/mL (≈ 403 µM) | MIC (Staphylococcus aureus): > 256 µg/mL | MIC [1]: 5 µg/mL (≈ 15.7 µM) | MIC (Klebsiella pneumoniae): > 256 µg/mL | MIC (Candida albicans): > 256 µg/mL | inhibition (INH) [3]: <90% | MIC (Rhizopus): > 256 µg/mL

COc1cc(NC(=O)c2cc(F)cc(C(F)(F)F)c2)ccc1-n1cnc(Cl)c1
MIC (Escherichia coli): 128 µg/mL (≈ 309 µM) | MIC [4]: 10 µg/mL (≈ 24.2 µM) | MIC (Aspergillus flavus): 256 µg/mL (≈ 619 µM) | MIC (Staphylococcus aureus): 128 µg/mL (≈ 309 µM) | MIC [1]: 10 µg/mL (≈ 24.2 µM) | MIC (Klebsiella pneumoniae): 64 µg/mL (≈ 155 µM) | MIC (Candida albicans): 64 µg/mL (≈ 155 µM) | inhibition (INH) [3]: 90% | MIC (Rhizopus): 128 µg/mL (≈ 309 µM)

COc1ccc(C(=O)Nc2ccc(-n3cnc(Cl)c3)c(OC)c2)cc1
MIC (Escherichia coli): > 256 µg/mL | MIC (Aspergillus flavus): 256 µg/mL (≈ 715 µM) | MIC (Staphylococcus aureus): > 256 µg/mL | MIC (Klebsiella pneumoniae): 256 µg/mL (≈ 715 µM) | MIC (Candida albicans): > 256 µg/mL | inhibition (INH) [3]: 0% | MIC (Rhizopus): > 256 µg/mL

COc1cc(NC(=O)c2ccc(C(F)(F)F)cc2)ccc1-n1cnc(Cl)c1
MIC (Escherichia coli): 64 µg/mL (≈ 162 µM) | MIC [4]: 1.25 µg/mL (≈ 3.16 µM) | MIC (Aspergillus flavus): 128 µg/mL (≈ 323 µM) | MIC (Staphylococcus aureus): 128 µg/mL (≈ 323 µM) | MIC [1]: 1.25 µg/mL (≈ 3.16 µM) | MIC [2]: 2.5 µg/mL (≈ 6.32 µM) | MIC (Klebsiella pneumoniae): 64 µg/mL (≈ 162 µM) | MIC (Candida albicans): 32 µg/mL (≈ 80.9 µM) | inhibition (INH) [3]: 90% | MIC (Rhizopus): 64 µg/mL (≈ 162 µM)

COc1cc(NC(=O)c2cccc([N+](=O)[O-])c2Cl)ccc1-n1cnc(Cl)c1
MIC (Escherichia coli): > 256 µg/mL | MIC [4]: 1.25 µg/mL (≈ 3.07 µM) | MIC (Aspergillus flavus): 256 µg/mL (≈ 629 µM) | MIC (Staphylococcus aureus): 128 µg/mL (≈ 314 µM) | MIC [1]: 1.25 µg/mL (≈ 3.07 µM) | MIC [2]: 1.25 µg/mL (≈ 3.07 µM) | MIC (Klebsiella pneumoniae): 128 µg/mL (≈ 314 µM) | MIC (Candida albicans): 128 µg/mL (≈ 314 µM) | inhibition (INH) [3]: 90% | MIC (Rhizopus): > 256 µg/mL

COc1cc(NC(=O)c2c(F)ccc(C(F)(F)F)c2Cl)ccc1-n1cnc(Cl)c1
MIC (Escherichia coli): 128 µg/mL (≈ 286 µM) | MIC (Aspergillus flavus): > 256 µg/mL | MIC (Staphylococcus aureus): > 256 µg/mL | MIC [1]: 2.5 µg/mL (≈ 5.58 µM) | MIC [2]: 2.5 µg/mL (≈ 5.58 µM) | MIC (Klebsiella pneumoniae): 256 µg/mL (≈ 571 µM) | MIC (Candida albicans): 128 µg/mL (≈ 286 µM) | inhibition (INH) [3]: <90% | MIC (Rhizopus): 128 µg/mL (≈ 286 µM)

COc1cc(F)c(C(=O)Nc2ccc(-n3cnc(Cl)c3)c(OC)c2)c(F)c1
MIC (Escherichia coli): > 256 µg/mL | MIC (Aspergillus flavus): 256 µg/mL (≈ 650 µM) | MIC (Staphylococcus aureus): 256 µg/mL (≈ 650 µM) | MIC [1]: 5 µg/mL (≈ 12.7 µM) | MIC (Klebsiella pneumoniae): 128 µg/mL (≈ 325 µM) | MIC (Candida albicans): 256 µg/mL (≈ 650 µM) | inhibition (INH) [3]: <90% | MIC (Rhizopus): > 256 µg/mL

COc1cc(NC(=O)c2cccs2)ccc1-n1cnc(Cl)c1
MIC (Escherichia coli): 128 µg/mL (≈ 383 µM) | MIC [4]: 2.5 µg/mL (≈ 7.49 µM) | MIC (Aspergillus flavus): 64 µg/mL (≈ 192 µM) | MIC (Staphylococcus aureus): 128 µg/mL (≈ 383 µM) | MIC [1]: 5 µg/mL (≈ 15 µM) | MIC [2]: 1.25 µg/mL (≈ 3.74 µM) | MIC (Klebsiella pneumoniae): 64 µg/mL (≈ 192 µM) | MIC (Candida albicans): 256 µg/mL (≈ 767 µM) | inhibition (INH) [3]: 90% | MIC (Rhizopus): 32 µg/mL (≈ 95.9 µM)

COc1cc(NC(=O)C2(c3ccc(Cl)cc3)CC2)ccc1-n1cnc(Cl)c1
MIC (Escherichia coli): 128 µg/mL (≈ 318 µM) | MIC (Aspergillus flavus): 256 µg/mL (≈ 636 µM) | MIC (Staphylococcus aureus): 64 µg/mL (≈ 159 µM) | MIC [1]: 2.5 µg/mL (≈ 6.21 µM) | MIC [2]: 2.5 µg/mL (≈ 6.21 µM) | MIC (Klebsiella pneumoniae): 256 µg/mL (≈ 636 µM) | MIC (Candida albicans): > 256 µg/mL | inhibition (INH) [3]: <90% | MIC (Rhizopus): > 256 µg/mL

C[C@@H]1[C@H](O)[C@@H](C)/C=C/C=C/C=C/C=C/C=C/C=C/C=C/[C@H](O[C@@H]2O[C@H](C)[C@@H](O)[C@H](N)[C@@H]2O)C[C@@H]2O[C@](O)(C[C@@H](O)C[C@@H](O)[C@H](O)CC[C@@H](O)C[C@@H](O)CC(=O)O[C@H]1C)C[C@H](O)[C@H]2C(=O)O [AMPHOTERICIN B]
MIC (Aspergillus flavus): 8 µg/mL (≈ 8.66 µM) | MIC (Candida albicans): 8 µg/mL (≈ 8.66 µM) | MIC (Rhizopus): 16 µg/mL (≈ 17.3 µM)

O=C(O)c1cn(C2CC2)c2cc(N3CCNCC3)c(F)cc2c1=O [CIPROFLOXACIN]
MIC (Staphylococcus aureus): 8 µg/mL (≈ 24.1 µM) | MIC (Klebsiella pneumoniae): 16 µg/mL (≈ 48.3 µM)

NNC(=O)c1ccncc1 [ISONIAZID]
MIC [4]: 12.5 µg/mL (≈ 91.1 µM) | MIC [1]: 0.7 µg/mL (≈ 5.1 µM) | MIC [2]: 50 µg/mL (≈ 365 µM) | inhibition (INH) [3]: 95%

CO[C@H]1/C=C/O[C@@]2(C)Oc3c(C)c(O)c4c(O)c(c(/C=N/N5CCN(C)CC5)c(O)c4c3C2=O)NC(=O)/C(C)=C\C=C\[C@H](C)[C@H](O)[C@@H](C)[C@@H](O)[C@@H](C)[C@H](OC(C)=O)[C@@H]1C [RIFAMPIN]
MIC [4]: 1.5 µg/mL (≈ 1.82 µM) | MIC [1]: 0.5 µg/mL (≈ 0.608 µM) | MIC [2]: 1.5 µg/mL (≈ 1.82 µM) | inhibition (INH) [3]: 95%
